Ecoli WT expand = E. coli BW25113 growth inhibition, expanded screen; hit rate 0.15% among 98,000; OD600 absorbance; growth inhibition, % at 100 µM; AID 710;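 active means growth inhibition above about 50% at one test dose, limit read from the data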;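 further: growth measured after 20 h incubation at 37 °C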
D1 mod = allosterically modulates the human D1 dopamine receptor | HEK293 D1, CRE-luciferase, dopamine EC30 potentiation; actives deviate in either direction | B-score at 10 µM | hit rate 5.9% among 58,000 | AID 641;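 active means luminescence count or its row- and column-corrected plate score outside the 99.7% band of the plate's sample wells, on either side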
Target sequence (P21728 whole entry, looked up): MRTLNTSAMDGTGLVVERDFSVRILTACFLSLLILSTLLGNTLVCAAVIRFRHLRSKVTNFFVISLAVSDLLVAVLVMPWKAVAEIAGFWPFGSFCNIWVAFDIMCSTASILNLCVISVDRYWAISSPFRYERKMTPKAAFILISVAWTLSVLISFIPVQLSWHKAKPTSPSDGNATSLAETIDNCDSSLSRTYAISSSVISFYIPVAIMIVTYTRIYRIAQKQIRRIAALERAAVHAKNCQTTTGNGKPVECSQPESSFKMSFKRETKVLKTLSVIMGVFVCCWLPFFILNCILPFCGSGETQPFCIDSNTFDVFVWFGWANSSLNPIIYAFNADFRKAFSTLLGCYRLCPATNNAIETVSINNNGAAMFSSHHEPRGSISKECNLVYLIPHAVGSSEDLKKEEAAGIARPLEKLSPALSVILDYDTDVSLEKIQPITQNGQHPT
hDAT+cocaine = modulates human dopamine transporter uptake under cocaine. Q01959. LLC-PK1 hDAT cells, [14C]-dopamine uptake with cocaine IC80; actives deviate in either direction. B-score at 10 µM. hit rate 1.3% among 110,000. AID 449768;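 active means Z score or B-score, a plate-position-corrected score, falls beyond the plate's 99.7% confidence bounds, in either direction; inactive means both scores lie inside the 99.7% bounds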;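 further: scored against the spread of the other compound wells on the same plate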
PostGolgi ctrl = growth of the yeast control strain, post-Golgi counter-screen; inhibition, % at 10 µM; hit rate 5% among 98,000; efflux-deficient yeast background strain, growth absorbance A615, 16 h; AID 738
PostGolgi yeast = growth inhibition of a yeast mutant, post-Golgi transport screen; post-Golgi transport phenotypic cell assay; hit rate 0.9% among 98,000; inhibition, % at 10 µM;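 further: yeast cells grown in 1536-well plates; yeast grown about 18 h at 30C before absorbance read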
Ecoli tolC = E. coli tolC mutant growth inhibition. growth inhibition, % at 10 µM (by protocol). AID 573. hit rate 2.2% among 65,000. E. coli BW25113 tolC mutant growth, OD615;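 active means growth inhibition at or above a cutoff equal to the mean over every tested compound plus 3 SD, cut at about 60% in these data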;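 further: growth measured after 20 h incubation at 37 °C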
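signal = optical density read at 615 nm | test system = E. coli ΔtolC::kan strain BW25113 | timing = 20 h compound exposure of bacteria at 37 °C | buffer or medium = LB medium plus 50 µg/mL kanamycin | compound dosing = 10 µM final, single dose | evaluation = % inhibition of E. coli growth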
Numbers without * were called inactive. Compounds with a hit are over-represented: about 9.3% of the library has one in this group of screens. Unless noted, no stated cut-off is given here; in the data, active means inhibition above about 30%; inactive means the rest.

O=C(Nn1cnnc1)c1cc(-c2ccccn2)nc2ccccc12 was read as Ecoli WT expand 7, D1 mod -0.52, hDAT+cocaine -1.2, PostGolgi ctrl 1, PostGolgi yeast 10 and Ecoli tolC -11.
For COc1ccc(CNC(=O)c2ccc(NS(=O)(=O)c3c(C)noc3C)cc2)cc1 the results were Ecoli WT expand -3, D1 mod 1.4, hDAT+cocaine 0.69, PostGolgi ctrl 31*, PostGolgi yeast 6 and Ecoli tolC 22.
Screening c1cnc(Oc2ccc(-c3nnco3)cc2)cn1 returned Ecoli WT expand 4, D1 mod -0.59, hDAT+cocaine -0.44, PostGolgi ctrl -4, PostGolgi yeast 6 and Ecoli tolC 9.
Screening COc1ccc(OC)c(N(CC(=O)Nc2ccc3c(c2)OCCO3)S(C)(=O)=O)c1 returned Ecoli WT expand -8, D1 mod 0.62, hDAT+cocaine 1.4, PostGolgi ctrl 3, PostGolgi yeast 5 and Ecoli tolC 0.
Screening O=C(Nc1ccc(CN2CCOCC2)cc1)c1cc2ccccc2oc1=O returned D1 mod -5.6* and Ecoli tolC -12.
For CCOC(=O)C1CCCN(C(=O)CSc2nccn2C)C1 (configuration not stated) the results were Ecoli WT expand 3, hDAT+cocaine -3*, PostGolgi ctrl 5, PostGolgi yeast -4 and Ecoli tolC 0.
For CCOCCCn1c(=S)[nH]c2ncccc2c1=O the results were Ecoli WT expand -9, PostGolgi ctrl 33*, PostGolgi yeast 7 and Ecoli tolC 1.
For Cc1cc2ncn(C3CC(=O)N(Cc4ccccc4)C3=O)c2cc1C (configuration not stated) the results were Ecoli WT expand 1, D1 mod -0.39, hDAT+cocaine -0.071, PostGolgi ctrl 40*, PostGolgi yeast 5 and Ecoli tolC 14.
Screening CC(C)CCn1c(=S)[nH]c2ncccc2c1=O returned Ecoli WT expand -5, PostGolgi ctrl 1, PostGolgi yeast -3 and Ecoli tolC -2.
For Oc1oc(-c2ccccc2)nc1C=Nc1cccc2ccccc12 the results were Ecoli WT expand -17, hDAT+cocaine -0.25, PostGolgi ctrl 40* and PostGolgi yeast 12.
Screening CCOc1ccc(Nc2ncnc3c2cnn3-c2ccccc2)cc1 returned Ecoli WT expand 0, D1 mod 1.3, hDAT+cocaine -0.2, PostGolgi ctrl 7, PostGolgi yeast -6 and Ecoli tolC -6.
`CCOC(=O)C1CCN(C(=O)Nc2ccccc2Cl)CC1` gave Ecoli WT expand 5, D1 mod 0.5, PostGolgi ctrl 2, PostGolgi yeast 4 and Ecoli tolC -3.
`S=C(c1ccc2c(c1)OCO2)N1CCCC1` gave Ecoli WT expand 1, D1 mod 0.28, hDAT+cocaine -1.1, PostGolgi ctrl 3, PostGolgi yeast -15 and Ecoli tolC 1.
COc1ccccc1Cn1c(-c2ccco2)nc2nc3ccccc3nc21 was read as D1 mod 12*, hDAT+cocaine -0.022 and Ecoli tolC -1.
For c1ccc(-c2ccc(OCCCn3cncn3)cc2)cc1 the results were Ecoli WT expand 3, hDAT+cocaine -0.18, PostGolgi ctrl 89*, PostGolgi yeast 97* and Ecoli tolC 3.
COc1ccc(-c2coc3cc(OC)cc(O)c3c2=O)cc1 was read as Ecoli WT expand -4, hDAT+cocaine -2.4*, PostGolgi ctrl 0 and PostGolgi yeast -2.
For CCSc1nnc(NC(=O)c2ccc3ccccc3n2)s1 the results were Ecoli WT expand -4, hDAT+cocaine 0.59, PostGolgi ctrl 33* and PostGolgi yeast 13.
Screening COc1cccc(-c2nc(N3CCCCC3)c3ccccc3n2)c1O returned Ecoli tolC 8.
For O=C(COC(=O)CC12CC3CC(CC(Br)(C3)C1)C2)NC(=O)NCc1ccco1 the results were Ecoli WT expand 9, hDAT+cocaine 0.51, PostGolgi ctrl 17 and PostGolgi yeast 0.
`N=c1c(S(=O)(=O)c2ccccc2)cc2c(=O)n3ccccc3nc2n1CCN1CCOCC1` gave D1 mod -0.076 and Ecoli tolC -12.
CC1CCCN(Cc2cnc(Cl)s2)C1 (configuration not stated) was read as Ecoli WT expand -5, hDAT+cocaine 1.1, PostGolgi ctrl 41* and PostGolgi yeast -7.
C[C@@H]1NC(=O)c2cc([N+](=O)[O-])cc(I)c2OCC[C@@H](C(=O)NC(CC(=O)O)C(N)=O)NC(=O)[C@H](CC(N)=O)NC1=O (some centres not stated) was read as hDAT+cocaine -0.56.
For Cc1cc(-c2ccco2)n(CC(=O)NCc2ccccc2)n1 the results were Ecoli WT expand 1, hDAT+cocaine -1.4, PostGolgi ctrl 6 and PostGolgi yeast 4.
Screening COc1ccc(N2CCN(C(=O)c3ccc(CS(=O)(=O)c4ccc(OC)cc4)o3)CC2)cc1 returned Ecoli WT expand 1, D1 mod 0.16, hDAT+cocaine 0.9, PostGolgi ctrl 4, PostGolgi yeast 0 and Ecoli tolC -5.
`CCCc1ccc(-c2cc(C(=O)N/N=C/c3ccc([N+](=O)[O-])o3)c3ccccc3n2)cc1` gave Ecoli WT expand -5, PostGolgi ctrl 32* and PostGolgi yeast 6.
For COc1cccc(-c2nc(CS(=O)(=O)CC(=O)NCc3ccccc3OC)c(C)o2)c1 the results were Ecoli WT expand 0, D1 mod 1.1, hDAT+cocaine 0.18, PostGolgi ctrl 2, PostGolgi yeast 0 and Ecoli tolC -8.
For Cn1c(=O)c2c(nc(NCc3ccccc3)n2CCCc2ccccc2)n(C)c1=O the results were Ecoli WT expand -12, D1 mod -3.1*, hDAT+cocaine 0.49, PostGolgi ctrl 24, PostGolgi yeast -3 and Ecoli tolC 9.
For COc1ccc2[nH]c(C)c(C(=O)CN3CCOCC3)c2c1 the results were Ecoli WT expand 3, hDAT+cocaine -3*, PostGolgi ctrl 1, PostGolgi yeast 16 and Ecoli tolC -2.
C=CCOC(=O)C1=C[C@H](c2csc3ccccc23)C[C@H](OCc2ccc(CO)cc2)O1 was read as hDAT+cocaine 0.8.
O=C(COc1ccccc1)Nc1nnc(-c2ccc3c(c2)CCCC3)o1 was read as Ecoli WT expand -6, hDAT+cocaine 0.0013, PostGolgi ctrl 31* and PostGolgi yeast -14.
For Cc1onc(-c2ccccc2)c1C(=O)Nc1nnc(COc2ccc(Cl)cc2)s1 the results were Ecoli WT expand -6, D1 mod -0.69, PostGolgi ctrl 24, PostGolgi yeast -17 and Ecoli tolC 80*.
For NC(=O)CC(NC(=O)c1cccc(Br)c1)c1ccc(NCCN2CCOCC2)c([N+](=O)[O-])c1 (configuration not stated) the results were hDAT+cocaine 1.1.
